Assay outcomes: PubChem, several laboratories
An excerpt weighted towards active compounds, which were near 1.6% of everything screened.
GASC-1 inh = human JMJD2C demethylase inhibition; Q9H3R0; GST-JMJD2C(1-420) H3K9me3 demethylation, DELFIA europium; inhibition, % at 2.35 µM; 330,000 tested, 0.069% active; AID 2099;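 active means more than half of a compound's replicate wells show inhibition beyond 50%, single wells judged on their own value; inconclusive means some, but no more than half, of replicates pass 50% inhibition; inactive means no replicate passes 50% inhibition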;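 further: signal counts dimethyl H3K9 product captured on neutravidin plate; 0% = median of DMSO wells and 100% = 0.3 times that DMSO median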
Target sequence (Q9H3R0 1-420 limits assumed): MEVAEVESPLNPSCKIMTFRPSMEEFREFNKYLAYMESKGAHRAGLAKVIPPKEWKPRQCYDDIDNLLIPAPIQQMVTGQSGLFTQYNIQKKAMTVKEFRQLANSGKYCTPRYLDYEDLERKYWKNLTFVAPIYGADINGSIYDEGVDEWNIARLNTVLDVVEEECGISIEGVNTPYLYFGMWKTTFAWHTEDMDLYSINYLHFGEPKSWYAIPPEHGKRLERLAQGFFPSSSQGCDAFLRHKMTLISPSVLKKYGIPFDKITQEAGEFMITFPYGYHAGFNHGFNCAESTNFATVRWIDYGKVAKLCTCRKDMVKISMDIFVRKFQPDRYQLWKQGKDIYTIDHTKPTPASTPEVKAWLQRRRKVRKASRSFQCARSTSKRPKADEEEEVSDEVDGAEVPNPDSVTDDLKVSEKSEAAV
TDP2 inh = blocks human TDP2 phosphodiesterase activity; O95551; recombinant TDP2, T5PNP hydrolysis, p-nitrophenol absorbance 415 nm; inhibition, % at 12.8 µM; 370,000 tested, 0.34% active;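 active means inhibition above the mean of all tested compounds plus 3 SD, set per campaign, cut at about 25% in these data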;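 further: 0% = DMSO with enzyme and 100% = buffer with substrate but no TDP2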
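test system = human TDP2 enzyme | input = TDP2 enzyme at 120 nM final | medium = 50 mM Tris-HCl pH 7.5 with Mg2+, KCl, DTT, BSA | also added = T5PNP substrate, 5 mM | times = 2 h at 37 °C | technique = epi absorbance | benchmarks = high control without enzyme, low control DMSO plus TDP2 | replication = each compound tested once, singlicate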
UBC9 SUMO inh = blocks human SUMOylation mediated by UBC9 | AID 2006 | inhibition, % at 35 µM | 290,000 tested, 0.36% active | HTRF SUMOylation assay, SAE1/SAE2 + UBC9, in vitro; in the data active means inhibition above about 50%, passing the limit was not always enough; inconclusive means no clear call, values can overlap the other calls
PAD4 FP inh = PAD4 (human) enzyme inhibition; 330,000 tested, 0.41% active; inhibition, % at 6.36 µM; Q9UM07; AID 485272; recombinant PAD4, RCA probe fluorescence polarization;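 active means percent inhibition above a cutoff equal to the mean of all tested compounds plus 3 SD, cut at about 15% in these data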;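 further: 0% = PAD4 with RCA probe and DMSO and 100% = probe without PAD4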
GSTO1 inh = counter-screen for RBBP9 inhibitors: inhibitors of human GSTO1; P78417; recombinant GSTO1, activity-based probe fluorescence polarization; inhibition, % at 5.96 µM; 300,000 tested, 1.1% active; AID 1974;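 active means inhibition above the campaign mean inhibition plus 3 SD, cut at about 35% in these data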;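 further: 0% = GSTO1-1 with DMSO and 100% = wells lacking GSTO1-1 enzyme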
Apaf-1 inh = blocks human Apaf-1 apoptosome activity | reconstituted apoptosome caspase-3 activity, DEVD-Rh110 fluorescence | 330,000 tested, 0.71% active | AID 489030 | inhibition, % at 20 µM; active means inhibition of at least 40% at 20 µM;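 further: plate controls were DMSO wells for no effect and DEVD-CHO caspase inhibitor wells for full effect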
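System – cell-free apoptosome with Apaf-1, procaspase-3 and caspase-9 · Buffer or medium – pH 7.5 Hepes buffer with CHAPS, BSA, DTT · Also added – cytochrome c with DEVD-Rh110 · Times – 30 min compound preincubation, 50 min activation, room temperature · Technique – Rh110 fluorescence intensity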
Apaf-1 inh conf = Apaf-1 inhibition, single-dose confirmed | shares compounds with Apaf-1 inh | reconstituted apoptosome, caspase-3 DEVD-Rh110 fluorescence | inhibition, % at 20 µM | 1,800 tested, 25% active | AID 504614;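 active means mean inhibition of at least 40% at 20 µM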;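 further: plate controls were DMSO wells for no effect and DEVD-CHO caspase inhibitor control wells for full effect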
Rh110 quench = counter-screen for Apaf-1 inhibitors: fluorescence interference. shares compounds with Apaf-1 inh. Rh110 fluorescence interference, quenched caspase reaction. activation (fluorescence interference), % at 20 µM. 1,800 tested, under 10 active;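 active means signal rise of 40% or more at 20 µM, treated as a fluorescence artifact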
Apaf1 inh interf = counter-screen for Apaf-1 inhibitors: fluorescence interference, dose response | shares compounds with Apaf-1 inh | fluorescence interference counterscreen, Apaf-1 assay format | IC50, µM | 460 tested, under 10 active | AID 588538; call rule not given here
An asterisk follows results filed as active; ? = inconclusive; / = no result given; ! = not confirmed by another sample.

SMILES	GASC-1 inh	TDP2 inh	UBC9 SUMO inh	PAD4 FP inh	GSTO1 inh	Apaf-1 inh	Apaf-1 inh conf	Rh110 quench	others
Cc1ccc(C(=O)NNC(=O)c2cccc(S(=O)(=O)N3CCOCC3)c2)cc1	-13	8	/	-5	/	11	/	/
Cc1ccc(N=Nc2c(N)[nH]n3c(=O)cc(-c4ccccc4)nc23)cc1	12	7	-39	-10	8	55*	64*	4	Apaf1 inh interf=>100
CCOC(=O)c1nn(-c2ccccc2C)c(=O)c(C#N)c1C	14	11	8	-6	5	6	/	/
CCC[C@H]1[C@@H](NC(=O)C2CCCCC2)CC[C@@]23CCCN2C(=O)CCC[C@@H]13	/	3	/	/	/	/	/	/
CCOC(=O)Cc1c(C)c2ccc(N(CC)CC)cc2oc1=O	1	-14	17	2	6	12	/	/
COC(=O)c1ccc(-c2ncc(-c3cccc4ccccc34)o2)cc1	10	-1	8	-13	7	42*	9	7
CCC(C)Sc1ccc(-c2nc3cc(C)ccn3c2NC2CCCCC2)cc1 (stereo not drawn)	/	-16	/	-19	/	28	/	/
CCN(C(=O)COC(=O)C1=COCCO1)c1ccccc1	26	-1	/	2	/	2	/	/
O=C1C=C(Nc2ccccc2)c2ccccc2C1=O	-21	22	/	/	/	92*	91*	-3	Apaf1 inh interf=>100
CCOCC(=O)OCC(=O)NC12CC3CC(CC(C3)C1)C2	-19	9	3	-1	-3	8	/	/
Cc1[nH]n(-c2ccccc2)c(=O)c1C=NCC1CCCO1 (stereo not drawn)	-13	-5	6	-3	3	0	/	/
Cn1ncc(N=Cc2ccccc2)c1C(N)=O	21	9	6	2	-1	-16	/	/
Cc1ccc(Cn2cc(CN3[C@H](Cc4ccccc4)COc4cc(Br)ccc4S3(=O)=O)nn2)cc1	/	-2	/	/	/	/	/	/
CC1(OC(=O)c2ccc(Cl)nc2)C(=O)C=C2C=C3CCCN3C=C2C1=O (stereo not drawn)	2	11	45	-5	35*	44*	40	6
Cc1cc(/C=C2\SC(=O)N(C)C2=O)c(C)n1-c1ccc(O)cc1	22	4	74*	0	25	71*	18	9
CN(C)CCNC(=O)/C(=C/c1ccc(-c2cccc([N+](=O)[O-])c2)o1)NC(=O)c1ccccc1	-5	6	-13	0	4	5	/	/
CCCCNc1c(-c2ccc(SC3CCCCC3)cc2)nc2cnccn12	/	-12	/	-3	/	42*	33	26
O=C(c1ccccc1O)N1CCOCC1	-6	-5	2	1	-15	-5	/	/
COc1cc2c(C#N)c(N3CCc4ccccc4C3)nc(N)c2c(N)n1	7	-9	48	-16	8	94*	35	8
COc1cc(CCc2ccccc2)c(C(=O)O)c(O)c1C/C=C(/C)CCC=C(C)C	/	0	/	-7	/	43*	37	18
CC(Oc1ccc(Br)cc1)C(=O)NCC(C)(C)N1CCOCC1 (stereo not drawn)	7	-3	/	-1	0	47*	34	-1
